Laboratory results published in ChEMBL document CHEMBL4371053, “A novel tetrazole analogue of resveratrol is a potent anticancer agent” (Bioorg Med Chem Lett, 2019).
The source made the active and inactive calls. The rule behind the calls is not given here.

Assays:
NCI-H460 = experiment: Growth inhibition of human NCI-H460 cells at 10 uM after 48 hrs by sulforhodamine B assay relative to control; type: functional; details: NCI-H460, 48 h, values are per cent of control
How it was run: (§1)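 NCI-60 single-dose screen. Cells exposed to 10⁻⁵ M or to vehicle for 48 h. Growth measured by sulforhodamine B optical density before and after exposure. Reported as percent growth relative to vehicle control and to time-zero cell number; negative values indicate cell kill.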

NCI-H522 = experiment: Growth inhibition of human NCI-H522 cells at 10 uM after 48 hrs by sulforhodamine B assay relative to control; type: functional; details: NCI-H522, 48 h, values are per cent of control; how it was run: as §1
KM12 = experiment: Growth inhibition of human KM12 cells at 10 uM after 48 hrs by sulforhodamine B assay relative to control; type: functional; details: KM12, 48 h, values are per cent of control; how it was run: as §1
MDA-MB-435 = experiment: Growth inhibition of human MDA-MB-435 cells at 10 uM after 48 hrs by sulforhodamine B assay relative to control; type: functional; details: MDA-MB-435, 48 h, values are per cent of control; how it was run: as §1
SK-MEL-5 = experiment: Growth inhibition of human SK-MEL-5 cells at 10 uM after 48 hrs by sulforhodamine B assay relative to control; type: functional; details: SK-MEL-5, 48 h, values are per cent of control; how it was run: as §1
OVCAR-3 = experiment: Growth inhibition of human OVCAR3 cells at 10 uM after 48 hrs by sulforhodamine B assay relative to control; type: functional; details: OVCAR-3, 48 h, values are per cent of control; how it was run: as §1
A498 = experiment: Growth inhibition of human A498 cells at 10 uM after 48 hrs by sulforhodamine B assay relative to control; type: functional; details: A498, 48 h, values are per cent of control; how it was run: as §1
DU-145 = experiment: Growth inhibition of human DU145 cells at 10 uM after 48 hrs by sulforhodamine B assay relative to control; type: functional; details: DU-145, 48 h, values are per cent of control; how it was run: as §1
Tubulin (Homo sapiens) = Tubulin (Homo sapiens) (UniProt P68371+Q9H4B7+P0DPH7+P68366+Q13509+Q71U36+P04350+Q3ZCM7+P07437+P68363+Q9BQE3+Q6PEY2+Q13885+Q9BVA1+Q9BUF5); experiment: Inhibition of tubulin (unknown origin) polymerization at 2 uM by immunoblot analysis; type: protein-complex assay
How it was run: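 Cell-based assay. Cells were treated with compound at 1.0 and 2.0 μM. Polymerized tubulin (pellet) was separated from unpolymerized tubulin (supernatant), and both fractions were immunoblotted with anti-tubulin antibody.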

SF-539 = experiment: Growth inhibition of human SF539 cells at 10 uM after 48 hrs by sulforhodamine B assay relative to control; type: functional; details: SF-539, 48 h, values are per cent of control; how it was run: as §1

Row | SMILES | growth, % of control at 10 µM (NCI-H460) [%] | growth, % of control at 10 µM (NCI-H522) [%] | growth, % of control at 10 µM (KM12) [%] | growth, % of control at 10 µM (MDA-MB-435) [%] | growth, % of control at 10 µM (SK-MEL-5) [%] | growth, % of control at 10 µM (OVCAR-3) [%] | growth, % of control at 10 µM (A498) [%] | growth, % of control at 10 µM (DU-145) [%] | inhibition (Tubulin (Homo sapiens)) | growth, % of control at 10 µM (SF-539) [%]
1 | COc1ccc(/C=C(/c2cc(OC)c(OC)c(OC)c2)c2nnn[nH]2)cc1 | 110 | 90.3 | 102 | 100 | 94.1 | 113 | 102 | 108 | Active | –
2 | COc1ccc(/C(=C/c2cc(OC)c(OC)c(OC)c2)c2nnn[nH]2)cc1OC | 106 | 90.2 | 99.8 | 102 | 96.4 | 118 | 89.5 | 106 | – | 96.2
3 | COc1ccc(/C=C(/c2ccc([N+](=O)[O-])cc2)c2nnn[nH]2)c2ccccc12 | 103 | 89.4 | 111 | 105 | 97.1 | 112 | 112 | 113 | Active | 104
